Measured values: ChEMBL document CHEMBL1158464, “Structure-activity relationships and cancer-cell selective toxicity of novel inhibitors of glioma-associated oncogene homologue 1 (Gli1) mediated transcription” (J Med Chem, 2009)
Calls of active or inactive are those of the source. No cut-off for these calls is given here.

Key:
MDA-MB-231 = assay: Cytotoxicity against human MDA-MB-231 cells at 40 uM/well after 68 hrs by alamar blue assay; format: functional, cell-based
How it was run: (§1)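 Cells plated in appropriate medium 24 h before compound. A 10 mM DMSO stock was diluted in EMEM to 160 µM (4×) and added in triplicate to a final 40 µM. Incubated 68 h at 37 °C, then Alamar Blue for 4 h at 37 °C. Fluorescence read at ex 510/em 590 nm. Viability taken relative to DMSO control wells.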

Raji = assay: Cytotoxicity against human Raji cells at 40 uM/well after 68 hrs by alamar blue assay; format: functional, cell-based; how it was run: as §1
[1] = molecular target: T1, Zinc finger protein GLI1 (Homo sapiens) (UniProt P08151); assay: Inhibition of exogenously transfected human Gli1-mediated transcriptional activity in mouse C3H10T1/2 cells at 20 uM after 24 hrs by luciferase reporter gene assay; format: cell-based; settings: C3H 10T1/2
T1 sequence (whole entry): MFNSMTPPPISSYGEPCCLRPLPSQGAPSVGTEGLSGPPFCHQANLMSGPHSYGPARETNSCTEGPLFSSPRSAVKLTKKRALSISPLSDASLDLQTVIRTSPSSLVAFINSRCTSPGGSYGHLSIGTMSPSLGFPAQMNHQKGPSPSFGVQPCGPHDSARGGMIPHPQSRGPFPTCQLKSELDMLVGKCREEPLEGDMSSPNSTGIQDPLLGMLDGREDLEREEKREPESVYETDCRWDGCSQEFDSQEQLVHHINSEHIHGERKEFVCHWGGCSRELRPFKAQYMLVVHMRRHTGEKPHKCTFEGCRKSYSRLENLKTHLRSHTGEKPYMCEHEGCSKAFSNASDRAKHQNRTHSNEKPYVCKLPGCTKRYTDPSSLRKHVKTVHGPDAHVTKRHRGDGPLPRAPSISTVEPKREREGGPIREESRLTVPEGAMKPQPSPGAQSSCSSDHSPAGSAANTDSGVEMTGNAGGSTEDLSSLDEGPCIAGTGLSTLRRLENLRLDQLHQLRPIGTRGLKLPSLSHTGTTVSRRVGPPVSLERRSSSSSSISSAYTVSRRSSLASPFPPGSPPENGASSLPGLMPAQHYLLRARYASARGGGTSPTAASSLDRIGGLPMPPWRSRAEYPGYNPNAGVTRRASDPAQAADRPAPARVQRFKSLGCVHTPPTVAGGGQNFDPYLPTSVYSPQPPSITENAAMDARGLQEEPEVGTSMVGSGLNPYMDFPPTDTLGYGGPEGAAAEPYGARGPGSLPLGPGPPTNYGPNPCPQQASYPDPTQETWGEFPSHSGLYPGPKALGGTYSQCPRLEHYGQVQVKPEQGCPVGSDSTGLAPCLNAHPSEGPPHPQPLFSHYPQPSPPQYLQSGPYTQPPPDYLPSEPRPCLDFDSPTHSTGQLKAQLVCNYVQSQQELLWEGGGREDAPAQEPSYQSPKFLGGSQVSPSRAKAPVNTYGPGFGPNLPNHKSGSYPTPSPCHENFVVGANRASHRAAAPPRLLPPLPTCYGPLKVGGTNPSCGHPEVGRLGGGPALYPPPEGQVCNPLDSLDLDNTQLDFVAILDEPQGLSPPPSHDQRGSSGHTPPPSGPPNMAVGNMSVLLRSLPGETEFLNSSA
How it was run: (§2)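 They were replated 18 h later, given compound or DMSO 6 h after plating, and exposed for 24 h at 37 °C, 5% CO2. Lysate was read by dual luciferase as firefly/Renilla, triplicate, DMSO = 0%. IC50 came from curve fitting.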

SJRH30 = assay: Cytotoxicity against human Rh30 cells at 40 uM/well after 68 hrs by alamar blue assay; format: functional, cell-based; how it was run: as §1
DU-145 = assay: Cytotoxicity against human DU145 cells at 40 uM/well after 68 hrs by alamar blue assay; format: functional, cell-based; how it was run: as §1
BJ = assay: Cytotoxicity against human TERT-immortalized human BJ cells at 40 uM/well after 68 hrs by alamar blue assay; format: cell-based; how it was run: as §1
Daoy = assay: Cytotoxicity against human DaOY cells at 40 uM/well after 68 hrs by alamar blue assay; format: functional, cell-based; how it was run: as §1
HepG2 = assay: Cytotoxicity against human HepG2 cells at 40 uM/well after 68 hrs by alamar blue assay; format: functional, cell-based; how it was run: as §1
[2] = molecular target: T1, Zinc finger protein GLI1 (Homo sapiens); assay: Inhibition of exogenously transfected human Gli1-mediated transcriptional activity in mouse C3H10T1/2 cells at 40 uM after 24 hrs by luciferase reporter gene assay; format: cell-based; settings: C3H 10T1/2; how it was run: as §2
LN-229 = assay: Cytotoxicity against human LN229 cells at 40 uM/well after 68 hrs by alamar blue assay; format: functional, cell-based; how it was run: as §1

inhibition [1] | inhibition [2] | SMILES | Activity (MDA-MB-231) | Activity (Raji) | Activity (SJRH30) | Activity (DU-145) | Activity (BJ) | Activity (Daoy) | Activity (HepG2) | Activity (LN-229)
Active | Active | C[C@H](COC(=O)Nc1ccc(O)cc1)c1cccc(C(=O)c2ccccc2)c1 | Active | Active | Active | Active | Non-toxic | Active | inactive | inactive
Active | Active | C[C@H](C(=O)NCc1ccc(O)cc1)c1cccc(C(=O)c2ccccc2)c1 | Active | Active | Active | Active | Non-toxic | Active | inactive | inactive
Active | Active | C[C@H](COC(=O)NCCc1ccc(O)cc1)c1cccc(C(=O)c2ccccc2)c1 | Active | Active | Active | Active | Non-toxic | Active | inactive | inactive

Continued, compound first:

SMILES | inhibition [1] | inhibition [2] | Activity (MDA-MB-231) | Activity (Raji) | Activity (SJRH30) | Activity (DU-145) | Activity (BJ) | Activity (Daoy) | Activity (HepG2) | Activity (LN-229)
C[C@H](C(=O)NCCc1ccccc1)c1cccc(C(=O)c2ccccc2)c1 | Active | Active | Active | Active | Active | Active | Non-toxic | Active | inactive | inactive
COc1ccc(CCNC(=O)[C@@H](C)c2cccc(C(=O)c3ccccc3)c2)cc1O | Active | Active | Active | Active | Active | Active | Non-toxic | Active | inactive | inactive
COc1cc(CCNC(=O)[C@@H](C)c2cccc(C(=O)c3ccccc3)c2)ccc1O | Active | Active | Active | Active | Active | Active | Non-toxic | Active | inactive | inactive
COc1ccc(C(=O)NC[C@@H](C)c2cccc(C(=O)c3ccccc3)c2)cc1 | Active | Active | Active | Active | Active | Active | Non-toxic | Active | inactive | inactive
COc1ccc(COC[C@@H](C)c2cccc(C(=O)c3ccccc3)c2)cc1 | inactive | inactive | Active | Active | Active | Active | Non-toxic | Active | inactive | inactive
COc1ccc2cc([C@H](C)C(=O)NCCc3ccc(O)cc3)ccc2c1 | Active | Active | Active | Active | Active | Active | Non-toxic | Active | inactive | inactive
COc1ccc2c(c1)c(CC(=O)NCCc1ccc(O)cc1)c(C)n2C(=O)c1ccc(Cl)cc1 | Active | Active | Active | Active | Active | Active | Non-toxic | Active | inactive | inactive
